# Source: PubChem (Johns Hopkins Ion Channel Center)
# A selection: hits, their analogues and other compounds. The true share with any hit is near 3.5%.
# RGS4 block – inhibitors of human RGS4; HEK293 M3R/RGS4 inducible, Fluo-4 calcium flux; stronger effect = higher value; triggered by carbachol at its EC20; B-score at 10 µM; actives 0.45% (n = 310,000);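 active = B-score, a plate-corrected calcium signal, over three deviations above library mean, with baseline fluorescence within five deviations of library mean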;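 also: RGS4 expression induced by doxycycline in cells with stable M3 receptor; B-score is computed from the integrated fluorescence ratio over baseline after carbachol; higher B-score means a larger calcium signal and so more RGS4 inhibition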
# Target sequence (P49798 whole entry, looked up): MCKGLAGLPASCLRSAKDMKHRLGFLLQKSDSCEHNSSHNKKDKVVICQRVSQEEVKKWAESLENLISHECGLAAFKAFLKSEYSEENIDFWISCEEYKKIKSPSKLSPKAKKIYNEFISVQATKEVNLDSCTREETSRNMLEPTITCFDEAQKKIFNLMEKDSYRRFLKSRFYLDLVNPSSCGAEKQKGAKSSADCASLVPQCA
# MrgX1 antagonist – blocks BAM8-22 activation of human MrgX1 receptor. Q96LB2. MRGX1-HEK293 calcium flux, Fluo-4, BAM8-22 antagonism; stronger effect = lower value. B-score at 10 µM. actives 1.3% (n = 310,000). AID 588676;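 active = calcium-response B-score plate-corrected more than 3 library SD below zero, starting fluorescence within 5 deviations, no agonist response on first addition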;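 also: peak minus trough fluorescence over baseline after final BAM8-22 challenge near maximal dose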
# Target sequence (Q96LB2 whole entry, looked up): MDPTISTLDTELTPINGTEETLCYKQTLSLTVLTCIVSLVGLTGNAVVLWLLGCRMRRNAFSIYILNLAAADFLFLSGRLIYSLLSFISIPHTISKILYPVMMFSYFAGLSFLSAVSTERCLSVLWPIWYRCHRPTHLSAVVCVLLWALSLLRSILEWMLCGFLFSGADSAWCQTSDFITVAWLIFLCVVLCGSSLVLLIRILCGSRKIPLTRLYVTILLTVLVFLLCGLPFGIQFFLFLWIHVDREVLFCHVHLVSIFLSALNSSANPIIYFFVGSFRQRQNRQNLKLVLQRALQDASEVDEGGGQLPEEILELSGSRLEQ
# RGS4 act – RGS4 potentiation or activation. HEK293 M3R/inducible RGS4, carbachol calcium flux Fluo4; stronger effect = lower value. B-score at 10 µM. actives 0.92% (n = 310,000). AID 463111;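 active = B-score of the integrated calcium signal more than 4 SD below the library mean, with starting fluorescence not abnormally high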;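 also: negative B-score means reduced calcium response which marks RGS4 activation or potentiation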
#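 System: HEK293 FlpIn-TREx cells, stable M3R, doxycycline-inducible RGS4. Timing: overnight RGS4 induction, 30 min dye load 37 °C, 20 min compound RT. Also added: carbachol, ECmax concentration. Measured by: Fluo4 fluorescence kinetic imaging of calcium. Evaluation: integrated calcium ratio converted to B score.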
# MrgX1 ag – human MrgX1 receptor agonism, primary screen; Q96LB2; MrgX1-HEK293 cells, Fluo-4 calcium fluorescence, agonist mode; stronger effect = higher value; B-score at 10 µM; actives 0.44% (n = 310,000); AID 588627;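 active = calcium response B-score plate-corrected fluorescence ratio at least 3 library SD, with starting fluorescence B-score inside 5 SD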
#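 System: HEK293 cells stably expressing human MrgX1 receptor; Dosing: test compound in the initial addition of three; Schedule: overnight plating, then 30 min 37 °C plus 30 min room-temperature dye loading; Detection: kinetic calcium dye fluorescence, Fluo-4 NW; Controls: per-plate positive and negative controls for Z′ factor.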
# MrgX1 allo act – allosterically activates human MrgX1 receptor signaling; MrgX1-HEK293, Fluo-4 calcium flux, FDSS; stronger effect = higher value; AID 588675; actives 0.63% (n = 310,000); Q96LB2; B-score at 10 µM;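 active = plate-corrected calcium response at least 3 library SD above typical, normal starting fluorescence, not activating the receptor alone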;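 also: compound read alongside a low EC10 to EC30 dose of BAM8-22 agonist; peak minus trough fluorescence over baseline measured at the second addition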
# RGS4 inh valid – validation of RGS4 inhibitors. calcium response, % at 10 µM. AID 492999. shares compounds with RGS4 block. HEK293 M3R/RGS4, carbachol calcium Fluo-4 fluorescence; carbachol added at its EC20; 0 = buffer wells, 100 = carbachol control. actives 65% (n = 1,700);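 active = duplicate-averaged calcium response above the buffer-only control mean plus 5 SD of those controls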;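 also: integrated fluorescence ratio F max minus min over baseline F0; higher response in RGS4-induced cells means RGS4 inhibition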
# M3R Ca ctr – checks RGS4 inhibitor effects in non-induced HEK293 M3R cells. shares compounds with RGS4 block. AID 493000. actives 20% (n = 1,900). activity (percent), % at 10 µM. carbachol calcium Fluo-4; submaximal (EC20) carbachol stimulus; buffer wells 0%, carbachol control wells 100%; call rule not given here;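 also: RGS4 induction absent so cells express M3R without RGS4; higher means more calcium signal and flags a non-specific hit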
# M3R basal Ca ctr – second RGS4 inhibitor counter-screen in uninduced cells lacking carbachol; AID 493001; calcium response (agonist-mode artifact), % at 10 µM; shares compounds with RGS4 block; actives 22% (n = 1,900); HEK293 M3R/RGS4 non-induced, Fluo-4 calcium, no carbachol; normalised: buffer wells 0%, carbachol wells 100%;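 active = duplicate-averaged calcium rise in uninduced cells above buffer wells' mean plus 5 SD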
# Starred values were filed as active, the others as inactive; i = inactive; / = not tested or not shown.
SMILES,RGS4 block,MrgX1 antagonist,RGS4 act,MrgX1 ag,MrgX1 allo act,RGS4 inh valid,M3R Ca ctr,M3R basal Ca ctr
COC(=O)CN1C(=O)COc2ccc(S(=O)(=O)NCc3ccc(Cl)cc3)cc21,i,i,i,i,i,/,/,/
CC(C)=C1C(=O)NN(c2ccc(F)c(Cl)c2)C1=O,i,i,i,i,i,/,/,/
CC(C)N1CCc2c(sc(NC(=O)Cc3ccccc3)c2C(N)=O)C1,i,i,i,i,i,/,/,/
CC1(C)OC(=O)C(=CNCCc2ccc(O)cc2)C(=O)O1,5.7*,i,i,i,i,i,i,i
CCn1c2ccccc2c2cc(NC(=O)CSc3nnc(-c4ccccc4OC)n3N)ccc21,i,i,i,i,i,/,i,i
CC(=O)Nc1cccc(C(=O)/C=C/c2ccc(C)cc2)c1,i,i,i,i,i,i,i,i
Cn1c(=O)[nH]c(=O)c2c1nc(Br)n2CCCc1ccccc1,i,/,i,/,/,/,/,/
CC(=N\Nc1ccc(Cl)cc1)/C(=N/O)C(=O)Nc1ccccc1,5.7*,i,i,i,i,14%*,i,i
COC(=O)c1[nH]c2ccccc2c1NC(=O)CN1CCCCCC1,i,i,i,i,i,/,/,/
CCN(C(=O)COc1cc(=O)n(CC)c2ccccc12)c1cccc(Cl)c1,i,i,i,i,i,/,/,/
C=CCOC(=O)C1=C(C)NC(SCC(=O)NC(=O)OCC)=C(C#N)C1c1cccnc1 (stereo not drawn),i,i,i,i,i,/,/,/
COC(=O)C1CCN(S(=O)(=O)c2ccc(NC(C)=O)cc2)CC1,i,i,i,i,i,/,/,/
COc1ccc(C2NC(=O)NC(c3ccccc3)=C2c2nc3ccccc3s2)cc1 (stereo not drawn),i,i,i,i,i,/,/,/
O=C(CSc1nc2ccccc2[nH]1)Nc1nc(-c2cccc(Br)c2)cs1,7.7*,i,i,i,i,16%*,i,i
O=C(c1cc2n(n1)C(C(F)(F)F)CC(c1ccco1)N2)N1CCc2ccccc2C1 (stereo not drawn),5.2*,i,i,i,i,8.0%*,i,28%*
Cc1cc(N2CCCCC2)nc2ccccc12,i,i,i,i,i,/,/,/
COc1ccc(C(=O)/C=C/c2ccc(O)cc2)cc1,i,i,i,i,i,/,/,/
O=C(C1=C(O)/C(=C/c2ccc(O)cc2)CCC1)C(F)(F)F,5.2*,i,i,i,i,i,i,i
COc1ccc(-c2csc(Nc3ccc(S(=O)(=O)Nc4cc(C)on4)cc3)n2)cc1C,13*,i,i,i,i,i,46%*,i
O=C(O)c1cccc(Nc2nc(-c3cccnc3)nc3ccccc23)c1,i,i,i,i,i,/,/,/
CC1=NN(c2ccc(C(=O)O)cc2)C(=O)/C1=C\c1ccc(OC(=O)c2cccs2)cc1,13*,i,i,i,i,24%*,i,i
CCOC(=O)[C@@H]1[C@H]2COc3ccccc3[C@H]2N2C(=O)N(c3ccc(C)cc3)C(=O)[C@]12C,i,i,i,i,i,i,i,i
COCCNC(=S)N(CCO)Cc1cc2cc3c(cc2[nH]c1=O)OCCO3,i,i,i,i,i,i,i,i
N#C/C(=C/c1cn(CC(=O)O)c2ccccc12)c1ccc(F)cc1,i,i,i,i,i,/,/,/
Cc1ccc(C(CC(=O)NCc2ccco2)c2ccc(OC(C)C)cc2)cc1 (stereo not drawn),i,i,i,i,i,/,/,/
SMILES,RGS4 block,MrgX1 antagonist,RGS4 act,MrgX1 ag,MrgX1 allo act,RGS4 inh valid,M3R Ca ctr,M3R basal Ca ctr
N=C1S/C(=C\c2ccc(-c3cccc(Cl)c3)o2)C(=O)N1c1nccs1,i,i,i,i,i,/,/,/
N=C1/C(=C/c2cccn2Cc2ccc(F)cc2)C(=O)N=C2SC=CN12,i,i,i,i,i,/,i,21%*
CSc1ccccc1OCc1cc(C(=O)NCCN2CCCC(O)C2)no1 (stereo not drawn),i,i,i,i,i,/,/,/
O=c1c(O)c(-c2ccc(O)cc2)oc2cc(O)cc(O)c12,i,i,i,i,i,/,i,i
O=S(=O)(Nc1ccc(N=Nc2ccc(O)c3ccccc23)cc1)c1ccccc1,4.7*,i,i,i,i,5.5%*,i,i
Cc1ccc2cc(CN(Cc3ccc4c(c3)OCO4)Cc3nnnn3Cc3ccco3)c(=O)[nH]c2c1,i,i,i,i,i,i,i,8.5%*
CCN1CCN(Cc2ccc(NC(=O)c3cc(NC(=O)C(=O)c4c[nH]c5ccccc45)cc(OC)c3)cc2C(F)(F)F)CC1,i,i,i,i,i,/,/,/
Cc1ccc(NC(=O)NCc2ccc3c(c2)OCO3)c(C)c1,i,i,i,i,i,/,/,/
COc1ccc(C2/C(=C(/O)c3ccccc3)C(=O)C(=O)N2c2ccccn2)cc1OC (stereo not drawn),i,i,i,i,i,/,/,/
O=C(CSc1nnnn1C1CCCC1)Nc1ccccc1F,i,i,i,i,i,/,/,/
O=C(NCCCO)c1ccc2[nH]c3c(c2c1)CCCC3,i,i,i,i,i,/,/,/
CN1C(=O)S/C(=C\c2ccccc2OCc2ccc(C(=O)O)cc2)C1=O,6.2*,i,i,i,i,14%*,i,i
Cc1ccc(C(=O)CCS(=O)(=O)c2ccc(Br)cc2)cc1,i,i,i,i,i,/,/,/
COC(=O)c1c(NC(=O)CC2SC(N)=NC2=O)sc2c1CCC(C)C2 (stereo not drawn),i,i,i,i,i,/,i,i
O=c1[nH]c2ccc(NS(=O)(=O)c3ccc4ccccc4c3)cc2[nH]1,i,i,i,i,i,/,/,/
O=c1c(-c2ccc3c(c2)OCCO3)coc2cc(O)cc(O)c12,i,i,i,i,i,/,/,/
